We go through 33 compounds from ChEMBL document CHEMBL3875151, “Design, synthesis, biological evaluation and molecular docking study on peptidomimetic analogues of XK469” (Eur J Med Chem, 2016).

Molecules are shown by their SMILES. Calls of active or inactive are those of the source. No cut-off for these calls is given here. Some results are limits rather than exact numbers.

Data set [1] is described as follows: Antiproliferative activity against human MCF7 cells after 48 hrs by MTT assay. Format: functional, cell-based. The note with it: MCF7, 48 h. An outline of the steps:
(§1)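 Cells kept in RPMI-1640 with 10% heat-inactivated FBS, 37°C, 5% CO2. 10^4 cells/well seeded, compounds (dissolved in DMSO or PBS, diluted in medium) added after 4 h at final 200, 150, 100, 50 and 10 μM for 48 h. MTT then 4 h, formazan dissolved in DMSO, OD 570 nm. Growth inhibition vs medium control; IC50 from inhibition ratios; three independent experiments in triplicate.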
In general terms: Formazan colour is commonly taken as a measure of viable cells.

Data set [2] is described as follows: Antiproliferative activity against human K562 cells after 48 hrs by MTT assay. Format: functional, cell-based. The note with it: K562, 48 h. An outline of the steps:
as §1

The nature of data set [3]: Antiproliferative activity against human HeLa cells after 48 hrs by MTT assay. Format: functional, cell-based. The essentials: as §1
Data set [4] can be described thus: Anti-metastatic activity against H22 cells xenografted in Balb/c mouse assessed as lung weight at 10 mg/kg/day, ig administered 6 days per week for two consecutive weeks measured on day 12 post last dose (reference value: 0.287 +/- 0.117 g). Format: functional.
A short description of data set [5]: Anti-metastatic activity against H22 cells xenografted in Balb/c mouse assessed as inhibition of metastasized nodes on lung surface at 10 mg/kg/day, ig administered 6 days per week for two consecutive weeks measured on day 13 post dose by microscopic method relative to control. Format: functional. Particulars: po. The essentials:
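BALB/c mice (18~22 g, both sexes) injected via tail vein with 6 × 10^6 H22 ascites cells. After 24 h, randomized into groups of 10. Compounds given intragastrically at 10 mg/kg in 0.5% CMC-Na (2 mg/ml), vehicle to controls. Lung-surface metastatic nodes counted under microscope; inhibition rate from mean node counts vs vehicle group.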

The test system of data set [6] is Mus musculus. The data set can be described thus: Toxicity in Balb/c mouse xenografted with […] cells assessed as body weight at 10 mg/kg/day, ig administered 6 days per week for two consecutive weeks (reference value: 20.17 +/- 3.66 g). Format: organism-based. Particulars: in vivo, po, 144 h. In general terms: A xenograft is tissue or cells of one species grown in another, often human tumour cells in immunodeficient mice.

Data set [7] deals with Mus musculus. Put plainly: Toxicity in Balb/c mouse xenografted with […] cells assessed as mouse survival at 10 mg/kg/day, ig administered 6 days per week for two consecutive weeks. Format: organism-based. Particulars: in vivo, po, 144 h. An outline of the steps:
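H22 hepatocarcinoma ascites from BALB/c donor mice was diluted 1:4 in saline (3 × 10^7 cells/ml), and 0.2 mL (6 × 10^6 cells) was injected via tail vein into BALB/c mice weighing 18~22 g. After 24 h, mice were weighed and randomised into 7 groups of 10, half of each sex. Compound was given intragastrically at 2 mg/ml in 0.5% CMC-Na, with vehicle controls. Surviving animals were counted against the original number per group.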

The target of data set [8] is DNA topoisomerase 2-alpha (Homo sapiens) (UniProt P11388). The data set can be described thus: Inhibition of human topoisomerase-2 alpha-mediated kinetoplast DNA decatenation at 3.15 to 200 uM after 15 mins by ethidium bromide staining based agarose gel electrophoresis relative to etoposide. The essentials: (§2)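 Human topo IIα (0.5 units) with 20 µg/mL kDNA in 50 mM Tris-HCl pH 8.0, 0.5 mM DTT, 10 mM MgCl2, 2 mM ATP. Compounds at 3.15, 12.5, 50 and 200 µM, 15 min at 37°C; stopped with SDS/glycerol. Products run on 1% agarose, 50 V, 50 min, ethidium bromide-stained, viewed under UV. Controls without enzyme and without inhibitor; etoposide reference.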

For data set [9] the target is unchanged. Put plainly: Inhibition of human topoisomerase-2 alpha-mediated kinetoplast DNA decatenation at 3.15 to 200 uM after 15 mins by ethidium bromide staining based agarose gel electrophoresis. The essentials:
as §2

The nature of data set [10]: Antiproliferative activity against human NCI60 cells after 48 hrs by SRB assay. Type of data set: functional, cell-based. Particulars: NCI60, 48 h. (The SRB assay estimates cell density from bound dye.)
Data set [11] has as its target DNA topoisomerase 2-alpha (Homo sapiens) (UniProt P11388). The data set can be described thus: Inhibition of human topoisomerase-2 alpha-mediated kinetoplast DNA decatenation after 15 mins by ethidium bromide staining based agarose gel electrophoresis. The essentials: as §2

Chain of DNA topoisomerase 2-alpha (Homo sapiens) (P11388 whole entry): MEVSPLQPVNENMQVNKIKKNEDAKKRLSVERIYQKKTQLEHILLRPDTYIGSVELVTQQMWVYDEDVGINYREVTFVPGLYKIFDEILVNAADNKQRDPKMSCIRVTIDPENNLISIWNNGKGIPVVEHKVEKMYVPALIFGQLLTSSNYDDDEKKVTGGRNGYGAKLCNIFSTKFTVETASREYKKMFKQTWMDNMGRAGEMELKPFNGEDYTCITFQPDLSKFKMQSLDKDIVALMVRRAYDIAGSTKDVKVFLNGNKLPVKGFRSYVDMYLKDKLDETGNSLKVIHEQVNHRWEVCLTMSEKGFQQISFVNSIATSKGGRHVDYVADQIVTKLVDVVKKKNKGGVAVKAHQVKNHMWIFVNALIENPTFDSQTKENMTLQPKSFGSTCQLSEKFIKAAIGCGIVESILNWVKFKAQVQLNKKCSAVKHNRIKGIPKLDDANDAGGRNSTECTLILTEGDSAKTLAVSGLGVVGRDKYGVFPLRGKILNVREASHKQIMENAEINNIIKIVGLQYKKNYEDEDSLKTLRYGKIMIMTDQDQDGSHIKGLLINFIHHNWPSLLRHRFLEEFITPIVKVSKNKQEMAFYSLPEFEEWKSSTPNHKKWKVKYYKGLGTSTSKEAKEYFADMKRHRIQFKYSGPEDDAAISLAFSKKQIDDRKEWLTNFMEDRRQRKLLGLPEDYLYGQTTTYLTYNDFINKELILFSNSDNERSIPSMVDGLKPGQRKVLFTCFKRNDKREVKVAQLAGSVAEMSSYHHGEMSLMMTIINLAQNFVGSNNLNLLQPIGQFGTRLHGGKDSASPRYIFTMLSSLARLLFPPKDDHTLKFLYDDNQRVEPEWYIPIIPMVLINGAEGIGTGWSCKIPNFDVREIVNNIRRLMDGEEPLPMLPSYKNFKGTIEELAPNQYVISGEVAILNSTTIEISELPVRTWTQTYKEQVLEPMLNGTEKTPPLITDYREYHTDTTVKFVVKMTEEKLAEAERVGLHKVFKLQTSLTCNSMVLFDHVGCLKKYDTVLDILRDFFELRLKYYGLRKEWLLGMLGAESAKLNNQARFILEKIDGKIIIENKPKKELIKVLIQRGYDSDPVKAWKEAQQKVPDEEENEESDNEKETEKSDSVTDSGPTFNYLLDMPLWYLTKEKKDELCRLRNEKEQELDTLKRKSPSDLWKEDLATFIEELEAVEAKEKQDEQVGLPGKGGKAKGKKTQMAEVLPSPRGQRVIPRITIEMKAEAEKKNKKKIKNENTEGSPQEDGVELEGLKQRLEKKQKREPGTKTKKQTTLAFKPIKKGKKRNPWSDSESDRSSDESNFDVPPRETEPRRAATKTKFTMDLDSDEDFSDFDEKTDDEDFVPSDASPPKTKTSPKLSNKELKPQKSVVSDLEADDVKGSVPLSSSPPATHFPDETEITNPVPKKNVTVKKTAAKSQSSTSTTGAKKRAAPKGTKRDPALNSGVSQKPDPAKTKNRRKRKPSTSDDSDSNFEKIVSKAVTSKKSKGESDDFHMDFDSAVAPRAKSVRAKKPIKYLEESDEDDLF

For the compound `COC(=O)[C@H](CC(C)C)NC(=O)c1ccc(Oc2nc3ccc(Cl)cc3nc2C)cc1`, the IC50 was determined as 22.8 µM in [1], 32.6 µM in data set [2] and 37.6 µM in data set [3].

Consider `Cc1nc2ccc(Cl)cc2nc1Oc1ccc(C(=O)N[C@@H](CC(C)C)C(=O)O)cc1`, for which the IC50 came out at 15.1 µM in data set [1], 14.5 µM in data set [2] and 16.4 µM in data set [3]. Further, the Activity in data set [4] is listed as 0.254 g; in data set [6] it was 23.25 g; in [7] it was “Non-Toxic”. Moreover, the inhibition in vivo at 10 mg/kg/day in data set [5] amounted to 14.8%.

For `CC(C)C[C@H](NC(=O)c1ccc(Oc2nc3ccccc3nc2NC(C)(C)C)cc1)C(=O)O`, the results for the IC50 in data set [1], in data set [2] and in data set [3] were 40.3 µM, 42.3 µM and 39.2 µM, respectively.

With `COC(=O)[C@H](C)NC(=O)c1ccc(Oc2nc3ccccc3nc2NC(C)(C)C)cc1`, the IC50 was 38.4 µM in data set [1], 42.2 µM in data set [2] and 55.2 µM in data set [3].

As to `COC(=O)[C@H](C)NC(=O)c1ccc(Oc2nc3ccc(Cl)cc3nc2C)cc1`, the IC50 in data set [1] turned out to be 33.8 µM; in data set [2] it was 26 µM; in data set [3], 42.5 µM.

As to `CC(C)(C)Nc1nc2ccccc2nc1Oc1ccc(C(=O)NCC(=O)O)cc1`, the IC50 in data set [1], in data set [2] and in [3] was greater than 50 µM in each case.

On to `CC[C@@H](C)[C@H](NC(=O)c1ccc(Oc2nc3ccccc3nc2NC(C)(C)C)cc1)C(=O)OC`, for which the IC50 in data set [1] was 33.4 µM; in [2], 38.7 µM; in data set [3], 31.9 µM.

The compound `CCCCCCCCCCCCNc1nc2ccccc2nc1Oc1ccc(C(=O)N[C@@H](Cc2ccccc2)C(=O)O)cc1` gave a fold change (FC) in data set [8] of 4. Also, the IC50 in [1] amounted to 6.79 µM; in data set [2], 7.37 µM; in [3] it was 9.19 µM. Besides, the Activity was found to be 0.197 g in data set [4] and 20.85 g in data set [6]. Also, the inhibition entry in data set [9] was “Active”. Also, in [5], the inhibition in vivo at 10 mg/kg/day was found to be 33.7%.

`COC(=O)[C@H](C)NC(=O)c1ccc(Oc2nc3ccccc3nc2C)cc1`: the IC50 stood at 38.4 µM in data set [1], 45.5 µM in data set [2] and 32.2 µM in data set [3].

`COc1cccc2c1C(=O)c1c(O)c3c(c(O)c1C2=O)C[C@@](O)(C(=O)CO)C[C@@H]3O[C@H]1C[C@H](N)[C@H](O)[C@H](C)O1` [DOXORUBICIN]: the Activity in [4] came to 0.217 g; in data set [6], 23.32 g. Moreover, the inhibition in vivo at 10 mg/kg/day in data set [5] was 59.9%. The IC50 in data set [2] came to 13.5 µM; in data set [3], 11.5 µM.

Regarding `CC[C@@H](C)[C@H](NC(=O)c1ccc(Oc2nc3ccccc3nc2NC(C)(C)C)cc1)C(=O)O`, the IC50 in data set [1] stood at 11.3 µM; in data set [2], 18.3 µM; in data set [3], 13.4 µM. Further, the Activity in data set [4] is 0.211 g; in data set [6], 21.84 g; in data set [7], “Non-Toxic”. The inhibition in vivo at 10 mg/kg/day in [5] amounted to 27.6%.

Compound `C[C@@H](Oc1ccc(Oc2cnc3ccc(Cl)cc3n2)cc1)C(=O)O` [R(+)XK469] gave an IC50 in [10] of 70 µM.

For `CC(C)(C)Nc1nc2ccccc2nc1Oc1ccc(C(=O)N[C@@H](Cc2ccccc2)C(=O)O)cc1`, the IC50 in data set [1] is 25.3 µM; in [2] it was 15.2 µM; in data set [3], 20.5 µM.

For `Cc1nc2cc(Cl)ccc2nc1Oc1ccc(C(=O)N[C@@H](C)C(=O)O)cc1`, the IC50 came to 19.4 µM in data set [1], 20.9 µM in data set [2] and 30 µM in data set [3].

Regarding `Cc1nc2ccccc2nc1Oc1ccc(C(=O)N[C@@H](C)C(=O)O)cc1`, the IC50 in data set [1] came out at 25.6 µM; in data set [2], 28.1 µM; in data set [3], 22.3 µM.

For `C[C@H](NC(=O)c1ccc(Oc2nc3ccccc3nc2NC(C)(C)C)cc1)C(=O)O`, the IC50 in [1] came to 29.4 µM; in [2], 26.4 µM; in [3], 23.4 µM.

Regarding `CCCCCCCCCCCCNc1nc2ccccc2nc1Oc1ccc(C(=O)N[C@@H](C)C(=O)OC)cc1`, the IC50 in data set [1] is 33.8 µM; in data set [2], 26.7 µM; in data set [3], 28.5 µM.

With `CCCCCCCCCCCCNc1nc2ccccc2nc1Oc1ccc(C(=O)N[C@H](C(=O)O)[C@H](C)CC)cc1`, the concentration for half-maximal inhibition (IC50) came to 30.4 µM in data set [1], 21.5 µM in data set [2] and 35.5 µM in [3].

Turning to `COC(=O)[C@H](CC(C)C)NC(=O)c1ccc(Oc2nc3ccccc3nc2NC(C)(C)C)cc1`, the IC50 in [1], in data set [2] and in [3] was greater than 50 µM throughout.

Regarding `CCCCCCCCCCCCNc1nc2ccccc2nc1Oc1ccc(C(=O)N[C@H](C(=O)OC)[C@H](C)CC)cc1`, the figures for the IC50 in [1], in [2] and in data set [3] were 43.3 µM, 30.8 µM and 40.3 µM, respectively.

Take `COC(=O)[C@H](Cc1ccccc1)NC(=O)c1ccc(Oc2nc3ccccc3nc2NC(C)(C)C)cc1`: the IC50 was greater than 50 µM in data set [1], 10.3 µM in [2] and greater than 50 µM in data set [3].

Take `Cc1nc2ccc(Cl)cc2nc1Oc1ccc(C(=O)N[C@@H](Cc2ccccc2)C(=O)O)cc1`: the IC50 in [1] worked out at 20.2 µM; in data set [2], 21.5 µM; in data set [3] it was 20.2 µM.

For `COc1cc([C@@H]2c3cc4c(cc3[C@@H](O[C@@H]3O[C@@H]5CO[C@@H](C)O[C@H]5[C@H](O)[C@H]3O)[C@H]3COC(=O)[C@H]23)OCO4)cc(OC)c1O`, the inhibition result in data set [9] is “Active”.

In the case of `CCCCCCCCCCCCNc1nc2ccccc2nc1Oc1ccc(C(=O)N[C@@H](C)C(=O)O)cc1`, the IC50 in [1] was 4.11 µM; in [2], 3.28 µM; in data set [3] it was 6.24 µM. Further, the Activity in [4] is reported as 0.23 g; in [6], 24.62 g. In data set [5], the inhibition in vivo at 10 mg/kg/day worked out at 42.5%. For the same compound, the inhibition entry in data set [11] is “Dose-dependent effect”.

In the case of `COC(=O)CNC(=O)c1ccc(Oc2nc3ccccc3nc2NC(C)(C)C)cc1`, the IC50 in [1], in data set [2] and in [3] was greater than 50 µM in each case.

On to `COC(=O)[C@H](CC(C)C)NC(=O)c1ccc(Oc2nc3cc(Cl)ccc3nc2C)cc1`, for which the 50% inhibitory concentration (IC50) in data set [1] came to 19.1 µM; in data set [2] it was 22 µM; in data set [3] it was 18.6 µM.

For the compound `Cc1nc2ccccc2nc1Oc1ccc(C(=O)N[C@@H](CC(C)C)C(=O)O)cc1`, the IC50 in [1] worked out at 14.7 µM; in data set [2], 19.5 µM; in [3] it was 17.3 µM. In addition, the Activity in data set [4] is 0.238 g; in data set [6], 22.46 g; in data set [7], “Non-Toxic”. Moreover, in [5], the inhibition in vivo at 10 mg/kg/day is 11%.

As to `CC[C@@H](C)[C@H](NC(=O)c1ccc(Oc2nc3ccccc3nc2C)cc1)C(=O)OC`, the values for the IC50 in data set [1], in data set [2] and in data set [3] were 36.1 µM, 38.3 µM and greater than 50 µM, respectively.

Take `CCCCCCCCCCCCNc1nc2ccccc2nc1Oc1ccc(C(=O)N[C@@H](Cc2ccccc2)C(=O)OC)cc1`: the IC50 in data set [1] was 33.4 µM; in [2], 30.5 µM; in data set [3], 34.4 µM.

As to `Cc1nc2cc(Cl)ccc2nc1Oc1ccc(C(=O)N[C@@H](CC(C)C)C(=O)O)cc1`, the values for the half-inhibitory concentration (IC50) in data set [1], in data set [2] and in data set [3] were 17.4 µM, 21.3 µM and 25 µM, respectively.

Consider `CC[C@@H](C)[C@H](NC(=O)c1ccc(Oc2nc3ccccc3nc2C)cc1)C(=O)O`, for which the half-maximal inhibitory concentration (IC50) in data set [1] is 35.7 µM; in data set [2], 30.5 µM; in data set [3] it was 33.2 µM.

`COC(=O)[C@H](Cc1ccccc1)NC(=O)c1ccc(Oc2nc3cc(Cl)ccc3nc2C)cc1`: the IC50 was 25.5 µM in [1], 27.5 µM in data set [2] and 28.8 µM in [3].

With `COC(=O)[C@H](CC(C)C)NC(=O)c1ccc(Oc2nc3ccccc3nc2C)cc1`, the IC50 in data set [1] was found to be 25.5 µM; in [2], 22.6 µM; in data set [3], 21.6 µM.

What is called IC50 is the concentration that gives 50% inhibition. Read a low IC50 as inhibition by little substance. By inhibition in vivo is commonly meant how much of the control response was suppressed.
